According to ChEMBL document CHEMBL1147809, “Tumor-cell-targeted methionine-enkephalin analogues containing unnatural amino acids: design, synthesis, and in vitro antitumor activity” (2006):
*1 amine or outer side, *2 acyl side, *3 side chain or, on linkers, in order; H or OH if unused. Where a SMILES comes first, the peptide text is derived from it. [ ]: non-standard residue; d: D form. X2 = O=C(C1(N[*:1])C2CC3CC(C2)CC1C3)[*:2]

tested on: HeLa; assay: Antiproliferative activity against human HeLa cell line at 1000 uM relative to control; assay type: functional
Summary of the method: (§1)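 Cells from ATCC grown as monolayers in DMEM with 10% FBS, 2 mM glutamine, penicillin/streptomycin, 37 °C, 5% CO2. Seeded at 2 × 10^4 cells/mL, and after 24 h the medium was replaced with fresh medium containing compound (water/10% DMSO stock, PBS working dilutions 10^-3 to 10^-6 M). Exposure was 72 h, then MTT read-out. Growth % = (A_peptide − A_blank)/(A_control − A_blank) × 100, with inhibition taken relative to untreated cells. Values are means of three experiments run in triplicate.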

Compound	inhibition at 1000 µM [%]
CSCC[C@H](NC(=O)[C@H](Cc1ccccc1)NC(=O)CNC(=O)C1(NC(=O)[C@@H](N)Cc2ccc(O)cc2)C2CC3CC(C2)CC1C3)C(=O)O (stereo not given in full) (H-Y[X2]GFM-OH)	28

tested on: HBL; assay: Antiproliferative activity against human HBL cell line at 10 uM relative to control; assay type: functional; summary of the method: as §1

Compound	inhibition at 10 µM [%]
CSCC[C@H](NC(=O)[C@H](Cc1ccccc1)NC(=O)CNC(=O)C1(NC(=O)[C@@H](N)Cc2ccc(O)cc2)C2CC3CC(C2)CC1C3)C(=O)O (stereo not given in full) (H-Y[X2]GFM-OH)	1.4

tested on: HBL; assay: Antiproliferative activity against human HBL cell line at 100 uM relative to control; assay type: functional; summary of the method: as §1

Compound	inhibition at 100 µM [%]
CSCC[C@H](NC(=O)[C@H](Cc1ccccc1)NC(=O)CNC(=O)C1(NC(=O)[C@@H](N)Cc2ccc(O)cc2)C2CC3CC(C2)CC1C3)C(=O)O (stereo not given in full) (H-Y[X2]GFM-OH)	2.4

tested on: HBL; assay: Antiproliferative activity against human HBL cell line at 1000 uM relative to control; assay type: functional; summary of the method: as §1

Compound	inhibition at 1000 µM [%]
CSCC[C@H](NC(=O)[C@H](Cc1ccccc1)NC(=O)CNC(=O)C1(NC(=O)[C@@H](N)Cc2ccc(O)cc2)C2CC3CC(C2)CC1C3)C(=O)O (stereo not given in full) (H-Y[X2]GFM-OH)	18.3

tested on: HT-29; assay: Antiproliferative activity against human HT29 cell line at 10 uM relative to control; assay type: functional; summary of the method: as §1

Compound	inhibition at 10 µM [%]
CSCC[C@H](NC(=O)[C@H](Cc1ccccc1)NC(=O)CNC(=O)C1(NC(=O)[C@@H](N)Cc2ccc(O)cc2)C2CC3CC(C2)CC1C3)C(=O)O (stereo not given in full) (H-Y[X2]GFM-OH)	11

tested on: HT-29; assay: Antiproliferative activity against human HT29 cell line at 100 uM relative to control; assay type: functional; summary of the method: as §1

Compound	inhibition at 100 µM [%]
CSCC[C@H](NC(=O)[C@H](Cc1ccccc1)NC(=O)CNC(=O)C1(NC(=O)[C@@H](N)Cc2ccc(O)cc2)C2CC3CC(C2)CC1C3)C(=O)O (stereo not given in full) (H-Y[X2]GFM-OH)	7.9

tested on: HT-29; assay: Antiproliferative activity against human HT29 cell line at 1000 uM relative to control; assay type: functional; summary of the method: as §1

Compound	inhibition at 1000 µM [%]
CSCC[C@H](NC(=O)[C@H](Cc1ccccc1)NC(=O)CNC(=O)C1(NC(=O)[C@@H](N)Cc2ccc(O)cc2)C2CC3CC(C2)CC1C3)C(=O)O (stereo not given in full) (H-Y[X2]GFM-OH)	23.7

tested on: SW-620; assay: Antiproliferative activity against human SW620 cell line at 10 uM relative to control; assay type: functional; summary of the method: as §1

Compound	inhibition at 10 µM [%]
CSCC[C@H](NC(=O)[C@H](Cc1ccccc1)NC(=O)CNC(=O)C1(NC(=O)[C@@H](N)Cc2ccc(O)cc2)C2CC3CC(C2)CC1C3)C(=O)O (stereo not given in full) (H-Y[X2]GFM-OH)	15.5

tested on: SW-620; assay: Antiproliferative activity against human SW620 cell line at 100 uM relative to control; assay type: functional; summary of the method: as §1

Compound	inhibition at 100 µM [%]
CSCC[C@H](NC(=O)[C@H](Cc1ccccc1)NC(=O)CNC(=O)C1(NC(=O)[C@@H](N)Cc2ccc(O)cc2)C2CC3CC(C2)CC1C3)C(=O)O (stereo not given in full) (H-Y[X2]GFM-OH)	24.7

tested on: SW-620; assay: Antiproliferative activity against human SW620 cell line at 1000 uM relative to control; assay type: functional; summary of the method: as §1

Compound	inhibition at 1000 µM [%]
CSCC[C@H](NC(=O)[C@H](Cc1ccccc1)NC(=O)CNC(=O)C1(NC(=O)[C@@H](N)Cc2ccc(O)cc2)C2CC3CC(C2)CC1C3)C(=O)O (stereo not given in full) (H-Y[X2]GFM-OH)	29

tested on: Caco-2; assay: Antiproliferative activity against human Caco-2 cell line at 10 uM relative to control; assay type: functional; summary of the method: as §1

Compound	inhibition at 10 µM [%]
CSCC[C@H](NC(=O)[C@H](Cc1ccccc1)NC(=O)CNC(=O)C1(NC(=O)[C@@H](N)Cc2ccc(O)cc2)C2CC3CC(C2)CC1C3)C(=O)O (stereo not given in full) (H-Y[X2]GFM-OH)	8.4

tested on: Caco-2; assay: Antiproliferative activity against human Caco-2 cell line at 100 uM relative to control; assay type: functional; summary of the method: as §1

Compound	inhibition at 100 µM [%]
CSCC[C@H](NC(=O)[C@H](Cc1ccccc1)NC(=O)CNC(=O)C1(NC(=O)[C@@H](N)Cc2ccc(O)cc2)C2CC3CC(C2)CC1C3)C(=O)O (stereo not given in full) (H-Y[X2]GFM-OH)	18.5

tested on: Caco-2; assay: Antiproliferative activity against human Caco-2 cell line at 1000 uM relative to control; assay type: functional; summary of the method: as §1

Compound	inhibition at 1000 µM [%]
CSCC[C@H](NC(=O)[C@H](Cc1ccccc1)NC(=O)CNC(=O)C1(NC(=O)[C@@H](N)Cc2ccc(O)cc2)C2CC3CC(C2)CC1C3)C(=O)O (stereo not given in full) (H-Y[X2]GFM-OH)	10.6

tested on: MCF7; assay: Antiproliferative activity against human MCF7 cell line at 1000 uM relative to control; assay type: functional; summary of the method: as §1

Compound	inhibition at 1000 µM [%]
CSCC[C@H](NC(=O)[C@H](Cc1ccccc1)NC(=O)CNC(=O)C1(NC(=O)[C@@H](N)Cc2ccc(O)cc2)C2CC3CC(C2)CC1C3)C(=O)O (stereo not given in full) (H-Y[X2]GFM-OH)	22.8

tested on: HEp-2; assay: Antiproliferative activity against human HEp2 cell line at 10 uM relative to control; assay type: functional; summary of the method: as §1

Compound	inhibition at 10 µM [%]
CSCC[C@H](NC(=O)[C@H](Cc1ccccc1)NC(=O)CNC(=O)C1(NC(=O)[C@@H](N)Cc2ccc(O)cc2)C2CC3CC(C2)CC1C3)C(=O)O (stereo not given in full) (H-Y[X2]GFM-OH)	10.1

tested on: HEp-2; assay: Antiproliferative activity against human HEp2 cell line at 100 uM relative to control; assay type: functional; summary of the method: as §1

Compound	inhibition at 100 µM [%]
CSCC[C@H](NC(=O)[C@H](Cc1ccccc1)NC(=O)CNC(=O)C1(NC(=O)[C@@H](N)Cc2ccc(O)cc2)C2CC3CC(C2)CC1C3)C(=O)O (stereo not given in full) (H-Y[X2]GFM-OH)	16.8

tested on: HEp-2; assay: Antiproliferative activity against human HEp2 cell line at 1000 uM relative to control; assay type: functional; summary of the method: as §1

Compound	inhibition at 1000 µM [%]
CSCC[C@H](NC(=O)[C@H](Cc1ccccc1)NC(=O)CNC(=O)C1(NC(=O)[C@@H](N)Cc2ccc(O)cc2)C2CC3CC(C2)CC1C3)C(=O)O (stereo not given in full) (H-Y[X2]GFM-OH)	36.1

tested on: HeLa; assay: Antiproliferative activity against human HeLa cell line at 10 uM relative to control; assay type: functional; summary of the method: as §1

Compound	inhibition at 10 µM [%]
CSCC[C@H](NC(=O)[C@H](Cc1ccccc1)NC(=O)CNC(=O)C1(NC(=O)[C@@H](N)Cc2ccc(O)cc2)C2CC3CC(C2)CC1C3)C(=O)O (stereo not given in full) (H-Y[X2]GFM-OH)	10.2

tested on: HeLa; assay: Antiproliferative activity against human HeLa cell line at 100 uM relative to control; assay type: functional; summary of the method: as §1

Compound	inhibition at 100 µM [%]
CSCC[C@H](NC(=O)[C@H](Cc1ccccc1)NC(=O)CNC(=O)C1(NC(=O)[C@@H](N)Cc2ccc(O)cc2)C2CC3CC(C2)CC1C3)C(=O)O (stereo not given in full) (H-Y[X2]GFM-OH)	13.3

tested on: SW-620; assay: Antiproliferative activity against human SW620 cell line at 1 uM relative to control; assay type: functional; summary of the method: as §1

Compound	inhibition at 1 µM [%]
CSCC[C@H](NC(=O)[C@H](Cc1ccccc1)NC(=O)CNC(=O)C1(NC(=O)[C@@H](N)Cc2ccc(O)cc2)C2CC3CC(C2)CC1C3)C(=O)O (stereo not given in full) (H-Y[X2]GFM-OH)	12.2

tested on: Caco-2; assay: Antiproliferative activity against human Caco-2 cell line at 1 uM relative to control; assay type: functional; summary of the method: as §1

Compound	inhibition at 1 µM [%]
CSCC[C@H](NC(=O)[C@H](Cc1ccccc1)NC(=O)CNC(=O)C1(NC(=O)[C@@H](N)Cc2ccc(O)cc2)C2CC3CC(C2)CC1C3)C(=O)O (stereo not given in full) (H-Y[X2]GFM-OH)	3

tested on: HEp-2; assay: Antiproliferative activity against human HEp2 cell line at 1 uM relative to control; assay type: functional; summary of the method: as §1

Compound	inhibition at 1 µM [%]
CSCC[C@H](NC(=O)[C@H](Cc1ccccc1)NC(=O)CNC(=O)C1(NC(=O)[C@@H](N)Cc2ccc(O)cc2)C2CC3CC(C2)CC1C3)C(=O)O (stereo not given in full) (H-Y[X2]GFM-OH)	1

tested on: HeLa; assay: Antiproliferative activity against human HeLa cell line at 1 uM relative to control; assay type: functional; summary of the method: as §1

Compound	inhibition at 1 µM [%]
CSCC[C@H](NC(=O)[C@H](Cc1ccccc1)NC(=O)CNC(=O)C1(NC(=O)[C@@H](N)Cc2ccc(O)cc2)C2CC3CC(C2)CC1C3)C(=O)O (stereo not given in full) (H-Y[X2]GFM-OH)	4.9

tested on: HBL; assay: Antiproliferative activity against human HBL cell line at 1 uM relative to control; assay type: functional; summary of the method: as §1

Compound	inhibition at 1 µM [%]
CSCC[C@H](NC(=O)[C@H](Cc1ccccc1)NC(=O)CNC(=O)C1(NC(=O)[C@@H](N)Cc2ccc(O)cc2)C2CC3CC(C2)CC1C3)C(=O)O (stereo not given in full) (H-Y[X2]GFM-OH)	0.8

tested on: HT-29; assay: Antiproliferative activity against human HT29 cell line at 1 uM relative to control; assay type: functional; summary of the method: as §1

Compound	inhibition at 1 µM [%]
CSCC[C@H](NC(=O)[C@H](Cc1ccccc1)NC(=O)CNC(=O)C1(NC(=O)[C@@H](N)Cc2ccc(O)cc2)C2CC3CC(C2)CC1C3)C(=O)O (stereo not given in full) (H-Y[X2]GFM-OH)	3.3
